Reference: paper PMC3767132 (Organic & biomolecular chemistry, 2012)
Read-outs that look alike come from different tables or passages of the source.

Legend:
hMetAP2 = hMetAP2 (Homo sapiens, UniProt P50579); test: human MetAP2 enzyme assay; assay type: biochemical; settings: for b = bottom value in the dose-response curve, hMetAP2: noted only when above 15%; for inhibition at 10 µM: read-out: inhibition of MetAP2 activity in HTS
HUVEC [1] = test: HUVEC proliferation assay using [3H]-thymidine incorporation; assay type: cell-based, human
hMetAP1 = hMetAP1 (Homo sapiens, UniProt P53582); test: human MetAP1 enzyme assay; assay type: biochemical; settings: for b = bottom value in the dose-response curve, hMetAP1: noted only when above 15%
HUVEC [2] = test: HUVEC cell-viability assay using calcein-AM; assay type: cell-based, human; settings: Homo sapiens, HUVEC, read-out: IC50 Calcein-AM HUVEC
HFF = HFF cell-viability assay using calcein-AM; assay type: cell-based, human
MetAP = test: Immunoblot of Met-14-3-3γ; assay type: cell-based, human; settings: for Immunoblot Met-14-3-3γ: compound treated HUVEC lysates, 24 h, signal relative to DMSO = 1.0
Summary of the method: (§1)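 HUVEC were exposed to test compound for 24 h, typically at 5 μM (some up to 10 μM), with DMSO as negative control. Lysates were immunoblotted for Met-14-3-3γ, 14-3-3γ, Ac-p53 and total p53. Band densities were taken as Met-14-3-3γ/14-3-3γ and Ac-p53/p53 per lane, relative to DMSO = 1.0. Ac-p53 was scored −(<2.0), +(2.0–7.0), ++(7.1–11.6), +++(>11.6).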

SIRT1 = test: Immunoblot of Ac-p53; assay type: cell-based, human; settings: for Immunoblot Ac-p53: compound treated HUVEC lysates, 24 h, signal relative to DMSO = 1.0
Summary of the method: as §1

[3] = Homo sapiens, HUVEC, read-out: IC50 HUVEC
[4] = IC50 hMetAP1, enzyme assay, 10 μM Co2+
[5] = read-out: IC50 hMetAP2, enzyme assay, 10 μM Mn2+
[6] = read-out: IC50 HUVEC, proliferation, 3H-T uptake
[7] = read-out: IC50 hMetAP1, enzyme assay, 10 μM Co2+
[8] = Homo sapiens, HUVEC, read-out: IC50 HUVEC, proliferation, 3H-T uptake
[9] = up to 10 μM, HUVEC, data not shown

Sequence of hMetAP2 (P50579 whole entry): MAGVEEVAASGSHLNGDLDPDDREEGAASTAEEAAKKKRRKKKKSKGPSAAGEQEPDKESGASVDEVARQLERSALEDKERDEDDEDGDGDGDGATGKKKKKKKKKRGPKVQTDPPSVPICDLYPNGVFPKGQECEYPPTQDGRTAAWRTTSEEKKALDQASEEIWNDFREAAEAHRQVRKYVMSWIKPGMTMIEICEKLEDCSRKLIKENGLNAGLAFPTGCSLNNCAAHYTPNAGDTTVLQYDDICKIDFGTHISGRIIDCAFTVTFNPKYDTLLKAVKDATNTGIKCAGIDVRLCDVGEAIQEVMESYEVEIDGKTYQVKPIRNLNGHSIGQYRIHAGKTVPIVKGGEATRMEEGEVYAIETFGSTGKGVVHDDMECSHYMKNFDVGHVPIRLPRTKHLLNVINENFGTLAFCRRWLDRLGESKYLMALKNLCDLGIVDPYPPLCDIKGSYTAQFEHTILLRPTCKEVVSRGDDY

SMILES	IC50 (hMetAP2) [µM]	IC50 (HUVEC [1]; [3]) [µM]	IC50 (hMetAP1; [4]) [µM]	IC50 (hMetAP2; [5]) [µM]	IC50 (HUVEC [1]; [6]) [µM]	IC50 (hMetAP1; [7]) [µM]	other results
CC(C)S(=O)(=O)Nc1ccc(O)c2ncccc12 [Entry 41, N-(8-Hydroxyquinolin-5-yl)propane-2-sulfonamide]	> 40	12.9 ± 0.13	> 40				
COc1ccc(CN(Cc2ccc(OC)cc2)c2ccc(O)c3ncccc23)cc1 [Entry 37, 5-(N,N-Di[(4-methoxy)benzyl])amino-8-hydroxyquinoline]	> 40	0.551 ± 0.08	1.46 ± 0.3				b = bottom value in the dose-response curve, hMetAP1 (hMetAP1): 32%
Oc1c(C(c2ccccc2)N2CCOCC2)cc(Cl)c2cccnc12 (centres unmarked) [Entry 18, 5-Chloro-7-(morpholino(phenyl)methyl)quinolin-8-ol]		1.92 ± 0.6	14				IC50 (HUVEC [2]): 3.55 ± 0.9 µM; b = bottom value of the curve, Calcein-AM HFF (HFF): 18%; IC50 (HFF; Homo sapiens, HFF, read-out: IC50 Calcein-AM HFF): 3.66 ± 0.7 µM
Cc1ccc2cccc(O)c2n1 [Entry 2]				> 15	2.7 ± 0.61	> 15	
CC(C)(C)C(=O)Oc1ccc([N+](=O)[O-])c2cccnc12 [Entry 46, 5-nitroquinolin-8-yl pivalate]	0.434 ± 0.1		> 15				Immunoblot Met-14-3-3γ (MetAP): + (+, ≥1.5); Immunoblot Ac-p53 (SIRT1): ++ (++, 7.1–11.6)
C=CCOc1c(Cl)cc(Cl)c2cccnc12 [Entry 28, 8-(Allyloxy)-5,7-dichloroquinoline]	> 15	2.32 ± 0.23	> 15				
CC(=O)Nc1ccc(O)c2ncccc12 [Entry 38]				> 40	10.2 ± 1.1	> 40	b = bottom value in the dose-response curve, HUVEC (HUVEC [1]; 3H-T uptake, noted only when above 15%): 28%
Oc1c(Cl)cc(Cl)c2cccnc12 [Entry 9]				> 15	3.64 ± 0.53	> 15	
Oc1c(Br)cc(Cl)c2cccnc12 [Entry 8]				> 15	2.21 ± 0.6	> 15	
O=C(Nc1ccccc1)Oc1ccc(Cl)c2cccnc12 [Entry 22, 5-chloroquinolin-8-yl phenylcarbamate]	5.26 ± 0.6		> 15		1.21 ± 0.51		b = bottom value in the dose-response curve, hMetAP2 (hMetAP2): 24%; inhibition at 10 µM (hMetAP2): > 90%; IC50 (HUVEC [1]; [8]): 1.2 µM
CCCCCC(=O)Nc1ccc(O)c2ncccc12 [Entry 39, N-(8-Hydroxyquinolin-5-yl)hexanamide]	> 40	8.45 ± 0.91	> 40				
Oc1c(Br)cc(Br)c2cccnc12 [Entry 10]				> 15	2.53 ± 0.71	> 15	
Oc1c(C(Nc2nccs2)c2ccco2)cc(Cl)c2cccnc12 (centres unmarked) [Entry 19, 5-Chloro-7-(furan-2-yl(thiazole-2-ylamino)methyl)quinolin-8-ol]	2.75 ± 0.4	2.53 ± 0.13	> 50				
Nc1cc(Cl)c2cccnc2c1O [Entry 45]				> 15	0.273 ± 0.07	> 40	Immunoblot Met-14-3-3γ (MetAP): − (−, >1.5); effect on the levels of Met-14-3-3γ (MetAP; [9]): no effect; Immunoblot Ac-p53 (SIRT1): − (−, <2.0); effect on the levels of Ac-p53 (SIRT1; [9]): no effect
C=CCOc1ccc(Cl)c2cccnc12 [Entry 27, 5-chloro-8-allyloxyquinoline]	> 50	> 50	> 15				inhibition at 10 µM (hMetAP2): > 90%
Cc1ccc2c([N+](=O)[O-])cc([N+](=O)[O-])c(O)c2n1 [Entry 43]				> 15	15.7 ± 1.3	17.3 ± 1.7	
Oc1c(I)cc(I)c2cccnc12 [Entry 11]				> 15	2.62 ± 0.08	> 15	
C=CCOc1cccc2ccc(C#N)nc12 [Entry 30, 8-(Allyloxy)quinoline-2-carbonitrile]	> 15	> 50	> 15				
NC(=O)COc1ccc([N+](=O)[O-])c2cccnc12 [Entry 50, 2-(5-nitroquinolin-8-yloxy)acetamide]	1.06 ± 0.5	6.3 ± 1.4	> 15				

SMILES	IC50 (hMetAP2) [µM]	IC50 (HUVEC [1]; [3]) [µM]	IC50 (hMetAP1; [4]) [µM]	IC50 (hMetAP2; [5]) [µM]	IC50 (HUVEC [1]; [6]) [µM]	IC50 (hMetAP1; [7]) [µM]	other results
N#Cc1ccc2cccc(O)c2n1 [Entry 3]				> 15	> 50	> 15	
O=C(Nc1ccc(F)cc1)Oc1c(Cl)cc(Cl)c2cccnc12 [Entry 25, 5,7-Dichloroquinolin-8-yl 4-fluorophenylcarbamate]	> 15		> 15				IC50 (HUVEC [1]; [8]): 3.58 ± 0.9 µM
OCCOc1ccc(Cl)c2cccnc12 [Entry 29]				> 15	2.4 ± 0.3	> 15	
CCOP(=O)(OCC)Oc1ccc(Cl)c2cccnc12 [Entry 26, 5-chloroquinolin-8-yl diethyl phosphate]	> 15	> 50	> 15				
O=[N+]([O-])c1cc(Cl)c2cccnc2c1O [Entry 44]				> 15	7.73 ± 0.77	> 15	
CCCCCCN(CCCCCC)c1ccc(O)c2ncccc12 [Entry 36, 5-(N,N-Di-n-hexyl)amino-8-hydroxyquinoline]	> 40	0.789 ± 0.21	> 40				
Oc1c(I)cc(Cl)c2cccnc12 [Entry 7, Clioquinol, reference compound]	2.39 ± 0.31	2.42 ± 0.5	> 15				IC50 (hMetAP1; IC50 MetAP1 with Co2+, Co2+ metalloform, data not shown): > 50 µM
O=C(Nc1ccc(O)c2ncccc12)N1CCOCC1 [Entry 42, N-(8-Hydroxyquinolin-5-yl)morpholine-4-carboxamide]	> 40	1.88 ± 0.3	> 40				
Nc1cccc2cccnc12 [Entry 31, 8-aminoquinoline]	> 15		> 15				IC50 (HUVEC [1]; [8]): > 50 µM
CCN(CC)c1ccc(O)c2ncccc12 [Entry 35, 5-(N,N-Diethyl)amino-8-hydroxyquinoline]	20.1	0.329 ± 0.17	7.21 ± 1.3				b = bottom value in the dose-response curve, hMetAP2 (hMetAP2): 25%; b = bottom value in the dose-response curve, hMetAP1 (hMetAP1): 29%
Oc1cccc2cccnc12 [Entry 1, 8-hydroxyquinoline]		6.21 ± 1.1					IC50 (hMetAP1; IC50 hMetAP1): > 15 µM
CCOC(=O)COc1ccc([N+](=O)[O-])c2cccnc12 [Entry 49, ethyl 2-(5-nitroquinolin-8-yloxy)acetate]	> 15	7.3 ± 0.81	> 15				
O=C(NCCCl)Oc1c(Cl)cc(Cl)c2cccnc12 [Entry 21, 5,7-Dichloroquinolin-8-yl 2-chloroethylcarbamate]			> 15				IC50 (HUVEC [1]; [8]): 2.62 ± 0.5 µM
COc1ccc(N2CCN(Cc3cc(Cl)c4cccnc4c3O)CC2)cc1 [Entry 17, 5-Chloro-7-((4-(4-methoxyphenyl)piperazin-1-yl)methyl)-quinolin-8-ol]	> 15	1.46 ± 0.33	> 15				Immunoblot Met-14-3-3γ (MetAP): − (−, >1.5); level of Ac-p53 compared to DMSO treated cells (SIRT1; 10 μM, HUVEC): did increase; Immunoblot Ac-p53 (SIRT1): + (+, 2.0–7.0)
Oc1c(CN2CCOCC2)ccc2cccnc12 [Entry 12]				> 15	> 20	> 50	
O=C(Nc1cc(F)cc(F)c1)Oc1ccc(Cl)c2cccnc12 [Entry 23, 5-Chloroquinolin-8-yl 3,5-difluorophenylcarbamate]	> 15		> 15				IC50 (HUVEC [1]; [8]): 2.2 ± 0.1 µM
O=S(=O)(O)c1ccc(O)c2ncccc12 [Entry 6]				> 15	> 50		
Oc1ccc(Cl)c2cccnc12 [Entry 4, Cloxyquin, reference compound]		1.41 ± 0.1					
